Assay results from ChEMBL document CHEMBL1137740, “Design, cytotoxic and fluorescent properties of novel N-phosphorylalkyl substituted E,E-3,5-bis(arylidene)piperid-4-ones” (Eur J Med Chem, 2009).

Assays:
A549 [1] = assay: Cytotoxicity against human A549 cells after 72 hrs by MTT assay; type: functional, cell-based; details: A549, 72 h
Outline: (§1)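 Cells grown in RPMI-1640 with 10% FBS, 2 mM L-glutamine and gentamicin. Seeded at 1×10^4 cells/well and allowed to attach overnight at 37 °C, 5% CO2. Compounds dissolved in DMSO and diluted into FBS-free medium, tested at 5×10^-5, 10^-5, 10^-6 and 10^-7 M. After 72 h, MTT added for 3 h at 37 °C. Formazan dissolved in DMSO and OD read at 590 nm. Viability expressed versus untreated controls, triplicates. IC50 determined graphically; melphalan as positive control.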

SK-OV-3 [2] = assay: Cytotoxicity against human Scov3 cells after 72 hrs by MTT assay; type: functional, cell-based; details: SK-OV-3, 72 h; outline: as §1
[3] = Cytotoxicity against human Caov3 cells after 72 hrs by MTT assay; type: functional, cell-based; details: Caov-3, 72 h; outline: as §1
PC-3 [4] = assay: Cytotoxicity against human PC3 cells after 72 hrs by MTT assay; type: functional, cell-based; details: PC-3, 72 h; outline: as §1
[5] = Cytotoxicity against human Caov3 cells at 50 uM after 72 hrs by MTT assay; type: functional; details: Caov-3, 72 h
SK-OV-3 [6] = assay: Cytotoxicity against human Scov3 cells at 50 uM after 72 hrs by MTT assay; type: functional; details: SK-OV-3, 72 h
PC-3 [7] = assay: Cytotoxicity against human PC3 cells at 50 uM after 72 hrs by MTT assay; type: functional; details: PC-3, 72 h
A549 [8] = assay: Cytotoxicity against human A549 cells at 50 uM after 72 hrs by MTT assay; type: functional; details: A549, 72 h

SMILES | IC50 (A549 [1]) | IC50 (SK-OV-3 [2]) | IC50 [3] | IC50 (PC-3 [4]) | inhibition at 50 µM [5] | inhibition at 50 µM (SK-OV-3 [6]) | inhibition at 50 µM (PC-3 [7]) | inhibition at 50 µM (A549 [8])
O=C1/C(=C/c2ccc([N+](=O)[O-])cc2)CNC/C1=C\c1ccc([N+](=O)[O-])cc1 | 0.4 µM | 2.5 µM | 1.03 µM | 1.54 µM | – | – | – | –
O=C1/C(=C/c2ccc(F)cc2)CNC/C1=C\c1ccc(F)cc1 | 0.8 µM | 6.5 µM | – | 6 µM | < 50% | – | – | –
CN(C)c1ccc(/C=C2\CNC/C(=C\c3ccc(N(C)C)cc3)C2=O)cc1 | 1.4 µM | 14 µM | – | 15 µM | < 50% | – | – | –
CCOP(=O)(CCCN1C/C(=C\c2ccc(N(C)C)cc2)C(=O)/C(=C/c2ccc(N(C)C)cc2)C1)OCC | – | – | – | – | < 50% | < 50% | < 50% | < 50%
CCOP(=O)(CCCCN1C/C(=C\c2ccc(N(C)C)cc2)C(=O)/C(=C/c2ccc(N(C)C)cc2)C1)OCC | – | – | – | – | < 50% | < 50% | < 50% | < 50%
CCOP(=O)(CCN1C/C(=C\c2ccc(N(C)C)cc2)C(=O)/C(=C/c2ccc(N(C)C)cc2)C1)OCC | – | – | – | – | < 50% | < 50% | < 50% | < 50%
CCOP(=O)(CCN1C/C(=C\c2ccc([N+](=O)[O-])cc2)C(=O)/C(=C/c2ccc([N+](=O)[O-])cc2)C1)OCC | 1 µM | 2.01 µM | 5.05 µM | 1.32 µM | – | – | – | –
CCOP(=O)(CCCN1C/C(=C\c2ccc([N+](=O)[O-])cc2)C(=O)/C(=C/c2ccc([N+](=O)[O-])cc2)C1)OCC | 7.12 µM | 0.9 µM | 5.62 µM | 0.71 µM | – | – | – | –
CCOP(=O)(CN1C/C(=C\c2ccc(N(C)C)cc2)C(=O)/C(=C/c2ccc(N(C)C)cc2)C1)OCC | – | – | – | 30 µM | < 50% | < 50% | – | < 50%
CCOP(=O)(CN1C/C(=C\c2ccc(F)cc2)C(=O)/C(=C/c2ccc(F)cc2)C1)OCC | 8.05 µM | 2.1 µM | 10.2 µM | 3 µM | – | – | – | –
CCOP(=O)(CN1C/C(=C\c2ccc([N+](=O)[O-])cc2)C(=O)/C(=C/c2ccc([N+](=O)[O-])cc2)C1)OCC | 1 µM | 1.52 µM | 5.03 µM | 1.4 µM | – | – | – | –
CCOP(=O)(CCCN1C/C(=C\c2ccc(F)cc2)C(=O)/C(=C/c2ccc(F)cc2)C1)OCC | 9.07 µM | 2.8 µM | 8.5 µM | 1.82 µM | – | – | – | –
CCOP(=O)(CCN1C/C(=C\c2ccc(F)cc2)C(=O)/C(=C/c2ccc(F)cc2)C1)OCC | 1.02 µM | 1.64 µM | 10 µM | 4.01 µM | – | – | – | –
CCOP(=O)(CCCCN1C/C(=C\c2ccc([N+](=O)[O-])cc2)C(=O)/C(=C/c2ccc([N+](=O)[O-])cc2)C1)OCC | 3 µM | 4.1 µM | 1.01 µM | 1.2 µM | – | – | – | –
N[C@@H](Cc1ccc(N(CCCl)CCCl)cc1)C(=O)O [MELPHALAN] | 50 µM | 60 µM | 20 µM | 70 µM | – | – | – | –
